Data set [1] relates to Mus musculus. The data set can be described thus: Analgesic activity in Swiss mouse assessed as inhibition of acetic acid-induced writhing response at 50 mg/kg, po administered 1 hr before acetic acid challenge measured for 30 mins relative to control. It counts as functional. The gist of the method: (§1)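 Mice of either sex (25–35 g), fasted overnight, dosed by oral gavage with test agent suspended in 0.5% methylcellulose; controls got vehicle alone. Each hind-limb full extension counted as a writhe over 30 min after the noxious agent. % inhibition from treated vs control writhing; groups of 8–10; Student's t-test. Dosing starts at 100 mg/kg, then halved stepwise.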

Data set [2] has as its system Mus musculus. The data set can be described thus: Analgesic activity in Swiss mouse assessed as inhibition of acetic acid-induced writhing response at 25 mg/kg, po administered 1 hr before acetic acid challenge measured for 30 mins relative to control. It counts as functional. An outline of the steps: as §1
Data set [3] concerns Mus musculus. Put plainly: Analgesic activity in Swiss mouse assessed as inhibition of acetic acid-induced writhing response at 12.5 mg/kg, po administered 1 hr before acetic acid challenge measured for 30 mins relative to control. It counts as functional. The gist of the method: as §1
Data set [4] concerns Mus musculus. The data set can be described thus: Analgesic activity in Swiss mouse assessed as inhibition of acetic acid-induced writhing response at 6.25 mg/kg, po administered 1 hr before acetic acid challenge measured for 30 mins relative to control. It counts as functional. An outline of the steps: as §1
Data set [5] deals with Mus musculus. Put plainly: Analgesic activity in Swiss mouse assessed as inhibition of acetic acid-induced writhing response at 3.12 mg/kg, po administered 1 hr before acetic acid challenge measured for 30 mins relative to control. It counts as functional.
Data set [6] deals with Mus musculus. Put plainly: Analgesic activity in Swiss mouse assessed as inhibition of acetic acid-induced writhing response at 1.6 mg/kg, po administered 1 hr before acetic acid challenge measured for 30 mins relative to control. It counts as functional.
Data set [7] deals with Mus musculus. Put plainly: Sedative activity in Swiss mouse assessed as inhibition of spontaneous locomotor activity at 50 mg/kg, po dose measured for every 5 mins up to 90 mins. It counts as organism-based. Set-up: dose 50 mg/kg, route oral. An outline of the steps: (§2)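 Overnight-fasted mice given compound (0.5% methylcellulose) or vehicle by oral gavage, then housed singly in an activity cage. Locomotion auto-recorded in 5-min intervals for 90 min; pulses of the final 30 min scored. % inhibition versus controls; runs between 9.00 and 13.00; groups of 8–10; Student's t-test.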

Data set [8] deals with Rattus norvegicus. Put plainly: Acute gastrolesivity in Wistar rat assessed as appearance of gastric damage at 200 mg/kg, po after 5 hrs. It counts as toxicity, organism-based, Stomach. Set-up: dose 200 mg/kg, route oral. To be noted: in vivo. The gist of the method:
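Wistar rats (250–300 g), either sex, fasted overnight; compound suspended in 0.5% methylcellulose, single oral gavage at 200 mg kg^-1 (1 mL 100 g^-1). Stomachs excised 5 h later, fixed in 2% formalin, opened along greater curvature, examined by stereomicroscope by blinded observer. Reported as number of animals with gastric damage over treated animals (eight per group).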

For data set [9], the system named is Mus musculus. Put plainly: Analgesic activity in Swiss mouse assessed as inhibition of acetic acid-induced writhing response at 100 mg/kg, po administered 1 hr before acetic acid challenge measured for 30 mins relative to control. It counts as functional. An outline of the steps: as §1
The subject of data set [10] is Mus musculus. The data set can be described thus: Sedative activity in Swiss mouse assessed as inhibition of spontaneous locomotor activity at 100 mg/kg, po dose measured for every 5 mins up to 90 mins. It counts as organism-based. Also on record: dose 100 mg/kg, route oral. The gist of the method: as §2
For data set [11], the system named is Mus musculus. The data set can be described thus: Sedative activity in Swiss mouse assessed as inhibition of spontaneous locomotor activity at 12.5 mg/kg, po dose measured for every 5 mins up to 90 mins. Set-up: dose 12.5 mg/kg, route oral. It counts as organism-based. The gist of the method: as §2
The test system of data set [12] is Rattus norvegicus. Put plainly: Antiinflammatory activity against carrageenan-induced paw edema in Wistar rat assessed as inhibition of hind paw edema at 100 mg/kg, po administered 1 hr prior to carrageenan challenge measured after 3 hrs relative to control. It counts as functional. The gist of the method: (§3)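 Wistar rats of either sex (250–300 g), fasted overnight, gavaged with compound in 0.5% methylcellulose. 1 h later, 0.1 mL 1% carrageenan injected subcutaneously into the plantar hind paw. Paw volume read by plethysmometer right after injection and 3 h later. Control edema set as 100, % inhibition from swelling difference. Groups of 8–10; Student's t-test.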

In data set [13] the test system is Mus musculus. The data set can be described thus: Sedative activity in Swiss mouse assessed as inhibition of spontaneous locomotor activity at 10 mg/kg, po dose measured for every 5 mins upto 90 mins. It counts as functional. An outline of the steps: as §2
Data set [14] relates to Rattus norvegicus. Put plainly: Antiinflammatory activity against carrageenan-induced paw edema in Wistar rat assessed as inhibition of hind paw edema at 50 mg/kg, po administered 1 hr prior to carrageenan challenge measured after 3 hrs relative to control. It counts as functional. The gist of the method:
as §3

For data set [15], the system named is Rattus norvegicus. The data set can be described thus: Antiinflammatory activity against carrageenan-induced paw edema in Wistar rat assessed as inhibition of hind paw edema at 25 mg/kg, po administered 1 hr prior to carrageenan challenge measured after 3 hrs relative to control. It counts as functional. The gist of the method:
as §3

For data set [16], the system named is Rattus norvegicus. The data set can be described thus: Antiinflammatory activity against carrageenan-induced paw edema in Wistar rat assessed as inhibition of hind paw edema at 12.5 mg/kg, po administered 1 hr prior to carrageenan challenge measured after 3 hrs relative to control. It counts as functional. An outline of the steps: as §3
The subject of data set [17] is Rattus norvegicus. The data set can be described thus: Antiinflammatory activity against carrageenan-induced paw edema in Wistar rat assessed as inhibition of hind paw edema at 6.25 mg/kg, po administered 1 hr prior to carrageenan challenge measured after 3 hrs relative to control. It counts as functional. An outline of the steps: as §3
Data set [18] relates to Rattus norvegicus. The data set can be described thus: Antiinflammatory activity against carrageenan-induced paw edema in Wistar rat assessed as inhibition of hind paw edema at 10 mg/kg, po administered 1 hr prior to carrageenan challenge measured after 3 hrs relative to control. It counts as functional. An outline of the steps: as §3
For data set [19], the species on record is Mus musculus. Put plainly: animal or person. To be noted: Swiss, po, read-out: INH.
The subject of data set [20] is Rattus norvegicus. Put plainly: Antiinflammatory activity against carrageenan-induced paw edema in Wistar rat assessed as inhibition of hind paw edema at 3.12 mg/kg, po administered 1 hr prior to carrageenan challenge measured after 3 hrs relative to control. It counts as functional. An outline of the steps:
as §3

Data set [21] relates to Rattus norvegicus. The data set can be described thus: Antiinflammatory activity against carrageenan-induced paw edema in Wistar rat assessed as inhibition of hind paw edema at 1.6 mg/kg, po administered 1 hr prior to carrageenan challenge measured after 3 hrs relative to control. It counts as functional. An outline of the steps:
as §3

SMILES strings stand for the structures.

As to `CCN(CC)C(=O)c1c(N2CCN(C)CC2)c2cccnc2n2c(C(C)C)nnc12`, in data set [1], the inhibition in vivo at 50 mg/kg worked out at 85%. In addition, in data set [2], the inhibition in vivo at 25 mg/kg turned out to be 90%. The inhibition in vivo at 12.5 mg/kg in [3] came to 92%. Besides, the inhibition in vivo at 6.25 mg/kg in data set [4] turned out to be 83%. Besides, the inhibition in vivo at 3.12 mg/kg in [5] came to 85%. Besides, the inhibition in vivo at 1.6 mg/kg in [6] came to 39%. For the same compound, the inhibition at 50 mg/kg in data set [7] was 100%. The Activity result in data set [8] is “Non-toxic”. Moreover, the inhibition in vivo at 100 mg/kg in data set [9] was found to be 88%.
Consider `CCOc1cnc2c(C(=O)N(CC)CC)c(N3CCN(C)CC3)c3cccnc3n12`, for which the inhibition in vivo at 50 mg/kg in data set [1] is 62%. In data set [2], the inhibition in vivo at 25 mg/kg was found to be 54%. Also, the inhibition in vivo at 12.5 mg/kg in data set [3] worked out at 48%. Further, the inhibition in vivo at 6.25 mg/kg in data set [4] came out at 17%. Besides, in [10], the inhibition at 100 mg/kg stood at 60%. In addition, in data set [7], the inhibition at 50 mg/kg is 46%. In [11], the inhibition at 12.5 mg/kg worked out at 15%. Further, in data set [8], the Activity entry was “Non-toxic”. Besides, the figures for the inhibition in vivo at 100 mg/kg in [12] and in data set [9] were 26% and 97%, respectively.
On to `CN1C(=O)CN=C(c2ccccc2)c2cc(Cl)ccc21` [DIAZEPAM], for which, in data set [13], the inhibition in vivo at 10 mg/kg came out at 98%.
As to `CCC(CC)Nc1c(C(=O)N(CC)CC)c2nnc(C(C)C)n2c2ncccc12`, the inhibition in vivo at 50 mg/kg in data set [1] is 75%; in data set [14], 47%. Besides, the inhibition in vivo at 25 mg/kg in data set [2] is 58%; in [15], 47%. Besides, the inhibition in vivo at 12.5 mg/kg came out at 49% in data set [3] and 45% in data set [16]. The inhibition in vivo at 6.25 mg/kg in data set [4] amounted to 36%; in data set [17] it was 11%. In data set [7], the inhibition at 50 mg/kg was 84%. In addition, in data set [8], the Activity entry is listed as “Non-toxic”. Moreover, the inhibition in vivo at 100 mg/kg in data set [12] turned out to be 50%; in [9], 91%.
With `COc1ccc2c(c1)c(CC(=O)O)c(C)n2C(=O)c1ccc(Cl)cc1` [INDOMETHACIN], the inhibition in vivo at 10 mg/kg in data set [18] amounted to 51%; in [19] it was 84%.
Regarding `CCNC(=O)c1c(NCC(C)C)c2cccnc2n2c(C(C)C)nnc12`, the inhibition in vivo at 50 mg/kg amounted to 21% in data set [1] and 50% in data set [14]. Also, the inhibition at 100 mg/kg in data set [10] was 48%. In addition, the Activity result in data set [8] is recorded as “Non-toxic”. The values for the inhibition in vivo at 100 mg/kg in data set [12] and in data set [9] were 60% and 81%, respectively. The inhibition in vivo at 25 mg/kg in data set [15] is 47%. Also, in data set [16], the inhibition in vivo at 12.5 mg/kg worked out at 49%. Besides, the inhibition in vivo at 6.25 mg/kg in [17] was determined as 40%. In addition, in [20], the inhibition in vivo at 3.12 mg/kg was 35%. Besides, the inhibition in vivo at 1.6 mg/kg in [21] is 18%.
As to `CCN(CC)C(=O)c1c(N(C)CC)c2cccnc2n2c(C(C)C)nnc12`, the figures for the inhibition in vivo at 50 mg/kg in data set [1] and in [14] were 59% and 67%, respectively. In addition, the results for the inhibition in vivo at 25 mg/kg in data set [2] and in data set [15] were 17% and 65%, respectively. Moreover, in data set [7], the inhibition at 50 mg/kg was 22%. Further, the Activity result in [8] was “Non-toxic”. For the same compound, the results for the inhibition in vivo at 100 mg/kg in data set [12] and in data set [9] were 71% and 81%, respectively. In addition, the inhibition in vivo at 12.5 mg/kg in [16] stood at 51%. Further, the inhibition in vivo at 6.25 mg/kg in data set [17] turned out to be 42%.

The values above are taken from ChEMBL document CHEMBL1156763, “1,8-Naphthyridines VIII. Novel 5-aminoimidazo[1,2-a] [1,8]naphthyridine-6-carboxamide and 5-amino[1,2,4]triazolo[4,3-a] [1,8]naphthyridine-6-carboxamide derivatives showing potent analgesic or anti-inflammatory activity, respectively, and completely devoid of acute gastrolesivity” (Eur J Med Chem, 2010).
